Results reported in ChEMBL document CHEMBL3407436, “Design and development of novel Mycobacterium tuberculosis L-alanine dehydrogenase inhibitors” (Eur J Med Chem, 2015).
≈ marks a conversion by molar mass, not a printed value.

Assays:
[1] = Inhibition of Mycobacterium tuberculosis AlaDH using L-alanine as substrate after 20 mins by spectrophotometry
In short: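 125 mM glycine-KOH buffer pH 10.2, 1 mM NAD⁺, 50 mM L-alanine, enzyme at a level set by range finding; 20 min at 37°C. NADH formation from oxidative deamination monitored continuously at 340 nm. Compounds tested at 25 to 0.5 µM; background measured without enzyme. IC₅₀ by software analysis.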

[2] = test system: Mycobacterium tuberculosis; experiment: Antimycobacterial activity against dormant Mycobacterium tuberculosis H37Rv model assessed as log reduction at 10 ug/ml incubated for 7 days measured after 28 days in presence of nutrient deprived condition; type: functional
In short: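 H37Rv grown in 7H9/OADC, pelleted, washed twice and resuspended in PBS in sealed bottles, starved 6 weeks at 37°C. Treated at 10 µg/ml for 7 days. Suspensions diluted 10-fold to 10^-6 in 7H9/OADC and plated in triplicate; 37°C for 28 days without agitation. Wells with visible growth scored positive, MPN calculated statistically.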

[3] = test system: Mycobacterium tuberculosis; experiment: Antimycobacterial activity against Mycobacterium tuberculosis H37Rv ATCC 27294 after 28 days by agar dilution method; type: functional; details: H37Rv ATCC 27294, 672 h
In short: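 Two-fold serial dilutions incorporated into Middlebrook 7H11 agar with OADC, final 50 to 0.78 µg/mL. Inoculum from fresh 7H11 slants adjusted to 1 mg/mL wet weight in 0.05% Tween 80 saline, diluted 10^-2 (~10⁷ cfu/mL). 5 µL spotted per tube; 37 °C, read after 28 days. MIC = lowest concentration completely inhibiting growth; duplicates.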

[4] = Cytotoxicity against mouse RAW264.7 cells at 50 uM after 48 hrs by MTT assay; type: cell-based; details: read-out: INH
In short: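 RAW 264.7 cells grown in RPMI with 10% FBS plus penicillin/streptomycin to 80-90% confluency, seeded ~5,000 cells/well on poly-L-lysine plates, 24 h at 37°C, 5% CO₂. Compounds at 50 µM for 48 h; MTT (0.5 mg/ml) added for 3 h at 37°C; formazan read at 595 nm.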

[5] = test system: Mycobacterium tuberculosis; experiment: Binding affinity to Mycobacterium tuberculosis AlaDH assessed as protein-ligand stabilization by measuring shift in melting temperature by differential scanning fluorimetry
In short: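 Thermal shift assay on MTB L-AlaDH with Sypro Orange dye in a real-time PCR instrument. Samples equilibrated at 25°C for 3 min, then heated to 95°C in 0.1°C steps with fluorescence read at each step. Tm of protein-ligand complex compared with native protein Tm.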

Row | SMILES | IC50 ([1]; read-out: IC50) | FC [2] | MIC [3] | cytotoxicity at 48 h, 50 µM [4] | IC50 [1] | ΔTm [5]
1 | CN1CCc2c(sc(NC(=O)c3ccc(Cl)cc3)c2C(N)=O)C1 | 0.67 µM | 2 | 8.95 µM (≈ 3.13 µg/mL) | 38.5% |  | 
2 | COc1c(N2C[C@@H]3CCCN[C@@H]3C2)c(F)cc2c(=O)c(C(=O)O)cn(C3CC3)c12 [MOXIFLOXACIN] |  | 2.5 | 1.24 µM (≈ 0.498 µg/mL) |  | Not Active | 
3 | NC(=O)c1c(NC(=O)c2ccc(Cl)cc2)sc2c1CCN(C(=O)c1ccccc1)C2 | 1.5 µM | 2 | 28.5 µM (≈ 12.5 µg/mL) | 42.5% |  | 
4 | N=C1S/C(=C\c2ccc(OCc3ccccc3)cc2)C(=O)N1c1ccc(Br)cc1 | 22.3 µM |  | 3.35 µM (≈ 1.56 µg/mL) | 7.83% |  | 
5 | N=C1S/C(=C\c2ccc(OCc3ccccc3)cc2)C(=O)N1c1ccccn1 | 2.12 µM | 2 | 8.06 µM (≈ 3.12 µg/mL) | 37.2% |  | 
6 | N=C1S/C(=C\c2ccc(OCc3ccccc3)cc2)C(=O)N1c1cccc([N+](=O)[O-])c1 | 5.56 µM |  | 14.5 µM (≈ 6.26 µg/mL) | 52.9% |  | 
7 | CCc1nc(Nc2ccccc2)c2c3c(sc2n1)CCCC3 | 15.1 µM |  |  |  |  | 
8 | CC(=O)N1CCc2c(sc(NC(=O)c3ccc(OCc4ccccc4)cc3)c2C(N)=O)C1 | 0.63 µM | 2 | 1.56 µM (≈ 0.701 µg/mL) | 11.6% |  | 
9 | CC(=O)N1CCc2c(sc(NC(=O)c3ccc(Oc4ccccc4)cc3)c2C(N)=O)C1 | 0.66 µM |  | 6.11 µM (≈ 2.66 µg/mL) | 32.9% |  | 
10 | Cc1cccc(N2C(=N)S/C(=C\c3ccc(OCc4ccccc4)cc3)C2=O)n1 | 9.44 µM |  | 1.94 µM (≈ 0.779 µg/mL) | 25.1% |  | 
11 | NNC(=O)c1ccncc1 [ISONIAZID] |  | 1.2 | 0.72 µM (≈ 0.0987 µg/mL) |  | Not Active | 
12 | CC(C)(C)OC(=O)N1CCc2c(sc(NC(=O)c3ccc(Oc4ccccc4)cc3)c2C(N)=O)C1 | 1.12 µM | 2 | 6.33 µM (≈ 3.12 µg/mL) | 26.9% |  | 
13 | CC[C@@H](CO)NCCN[C@@H](CC)CO [ETHAMBUTOL] |  |  | 7.64 µM (≈ 1.56 µg/mL) |  | Not Active | 
14 | CC(C)(C)OC(=O)N1CCc2c(sc(NC(=O)c3ccc(OCc4ccccc4)cc3)c2C(N)=O)C1 | 0.64 µM | 2 | 1.53 µM (≈ 0.777 µg/mL) | 52.1% |  | 
15 | NC(=O)c1c(NC(=O)c2ccc(Oc3ccccc3)cc2)sc2c1CCN(C(=O)c1ccccc1)C2 | 1.11 µM | 2 | 3.47 µM (≈ 1.73 µg/mL) | 4.71% |  | 
16 | N=C1S/C(=C\c2ccc(OCc3ccccc3)cc2)C(=O)N1c1ccc([N+](=O)[O-])cc1 | 6.16 µM |  | 7.23 µM (≈ 3.12 µg/mL) | 17.3% |  | 
17 | N=C1S/C(=C\c2ccc(OCc3ccccc3)cc2)C(=O)N1c1ccccc1[N+](=O)[O-] | 15 µM | 2 | 58 µM (≈ 25 µg/mL) | 24.4% |  | 
18 | N#C/C(=C\c1cccs1)c1nc2cc([N+](=O)[O-])ccc2[nH]1 | 21.3 µM |  |  |  |  | 
19 | CO[C@H]1/C=C/O[C@@]2(C)Oc3c(C)c(O)c4c(O)c(c(/C=N/N5CCN(C)CC5)c(O)c4c3C2=O)NC(=O)/C(C)=C\C=C\[C@H](C)[C@H](O)[C@@H](C)[C@@H](O)[C@@H](C)[C@H](OC(C)=O)[C@@H]1C [RIFAMPIN] |  | 2 | 0.15 µM (≈ 0.123 µg/mL) |  | Not Active | 
20 | N=C1S/C(=C\c2ccc(OCc3ccccc3)cc2)C(=O)N1c1ncc([N+](=O)[O-])s1 | 6.77 µM |  |  |  |  | 

Row | SMILES | IC50 ([1]; read-out: IC50) | FC [2] | MIC [3] | cytotoxicity at 48 h, 50 µM [4] | IC50 [1] | ΔTm [5]
21 | CC(=O)N1CCc2c(sc(NC(=O)C3CC3)c2C(N)=O)C1 | 20.1 µM |  |  |  |  | 
22 | N=C1S/C(=C\c2ccc(OCc3ccccc3)cc2)C(=O)N1c1ccc(Cl)cc1Cl | 3.49 µM | 2 | 13.8 µM (≈ 6.27 µg/mL) | 13.8% |  | 
23 | NC(=O)c1c(NC(=O)c2ccc(OCc3ccccc3)cc2)sc2c1CCN(Cc1ccccc1)C2 | 0.81 µM | 2 | 12.6 µM (≈ 6.26 µg/mL) | 24% |  | 
24 | NC(=O)c1c(NC(=O)c2ccc(OCc3ccccc3)cc2)sc2c1CCN(C(=O)c1ccccc1)C2 | 0.8 µM | 2 | 12.9 µM (≈ 6.62 µg/mL) | 13.7% |  | 
25 | Cc1c(Cl)cccc1N1C(=N)S/C(=C\c2ccc(OCc3ccccc3)cc2)C1=O | 13 µM |  | 14.4 µM (≈ 6.26 µg/mL) | 59.7% |  | 
26 | N=C1S/C(=C\c2ccc(OCc3ccccc3)cc2)C(=O)N1c1ccc(F)cc1 | 8.55 µM | 2 | 7.72 µM (≈ 3.12 µg/mL) | 10.5% |  | 
27 | Cc1cccc(C)c1N1C(=N)S/C(=C\c2ccc(OCc3ccccc3)cc2)C1=O | 1.74 µM | 2 | 60.4 µM (≈ 25 µg/mL) | 38.7% |  | 1.4 °C
28 | N=C1S/C(=C\c2ccc(OCc3ccccc3)cc2)C(=O)N1c1ccc(Cl)cc1 | 7.01 µM |  | 7.42 µM (≈ 3.12 µg/mL) | 16.4% |  | 
29 | Cc1ccc(C)c(N2C(=N)S/C(=C\c3ccc(OCc4ccccc4)cc3)C2=O)c1 | 1.34 µM | 2 | 15.1 µM (≈ 6.26 µg/mL) | 45.8% |  | 4.6 °C
30 | CC(C)(C)OC(=O)N1CCc2c(sc(NC(=O)c3ccc(Cl)cc3)c2C(N)=O)C1 | 0.58 µM |  | 1.79 µM (≈ 0.78 µg/mL) | 37.3% |  | 1.8 °C
31 | Cc1ccc(N2C(=N)S/C(=C\c3ccc(OCc4ccccc4)cc3)C2=O)c(C)c1 | 6.08 µM |  | 1.88 µM (≈ 0.779 µg/mL) | 36.8% |  | 
32 | N=C1S/C(=C\c2ccc(OCc3ccccc3)cc2)C(=O)N1c1ncccn1 | 7.52 µM |  | 4.02 µM (≈ 1.56 µg/mL) | 26.6% |  | 
33 | N=C1S/C(=C\c2ccc(OCc3ccccc3)cc2)C(=O)N1c1ccccc1 | 2.27 µM |  | 16.2 µM (≈ 6.26 µg/mL) | 37.9% |  | 
34 | NC(=O)c1c(NC(=O)c2ccc(Oc3ccccc3)cc2)sc2c1CCN(Cc1ccccc1)C2 | 0.78 µM | 2 | 3.58 µM (≈ 1.73 µg/mL) | 23.6% |  | 
35 | CN1CCc2c(sc(NC(=O)c3ccc(Oc4ccccc4)cc3)c2C(N)=O)C1 | 0.73 µM | 2 | 1.85 µM (≈ 0.754 µg/mL) | 58.9% |  | 
36 | NC(=O)c1c(NC(=O)c2ccc(Cl)cc2)sc2c1CCN(Cc1ccccc1)C2 | 1.14 µM | 2 | 3.67 µM (≈ 1.56 µg/mL) | 11.1% |  | 
37 | CC(=O)N1CCc2c(sc(NC(=O)c3ccc(Cl)cc3)c2C(N)=O)C1 | 0.64 µM |  | 4.13 µM (≈ 1.56 µg/mL) | 38.4% |  | 1.7 °C
38 | COc1ccc(NC(=O)N2CCc3c(sc(NC(=O)c4ccc([N+](=O)[O-])s4)c3C(N)=O)C2)cc1 | 8.17 µM |  |  |  |  | 
39 | CN1CCc2c(sc(NC(=O)c3ccc(OCc4ccccc4)cc3)c2C(N)=O)C1 | 1.22 µM | 2 | 15.3 µM (≈ 6.47 µg/mL) | 37.6% |  | 
